Test results: ChEMBL document CHEMBL3870310, “Design, synthesis and evaluation of pyrazole derivatives as non-nucleoside hepatitis B virus inhibitors” (Eur J Med Chem, 2016)

Experiments:
Hepatitis B virus [1] = test: Antiviral activity against Hepatitis B virus infected in human HepG2.2.15 cells assessed as inhibition of HBsAg secretion by ELISA; assay type: functional, cell-based
In short: (§1)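 Supernatant from HepG2.2.15 cultures aspirated and HBeAg or HBsAg measured with a diagnostic ELISA kit, absorbance read on a plate reader. Inhibition (%) = (A normal cell group − A experimental group)/[…] × 100; IC50 is the concentration giving 50% inhibition of antigen secretion. Lamivudine positive control.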

Hepatitis B virus [2] = test: Antiviral activity against Hepatitis B virus infected in human HepG2.2.15 cells assessed as inhibition of HBeAg secretion by ELISA; assay type: functional, cell-based; in short: as §1
[3] = Cytotoxicity against human HepG2.2.15 cells assessed as decrease in cell viability after 8 days by CCK-8 assay; assay type: toxicity, cell-based, HepG2 2.2.15
In short: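 HepG2.2.15 cells (HBV-transgenic human hepatoma) cultured in triplicate for 8 days with five doses of compound; untreated cells as controls. CCK-8 reagent added 0.5 h before end of culture, absorbance read at 450 nm, percent cell death calculated; CC50 is the concentration killing 50% of cells.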

[4] = Selectivity index, ratio of CC50 for human HepG2.2.15 cells to IC50 for Hepatitis B virus infected in human HepG2.2.15 cells assessed as inhibition of HBeAg secretion; assay type: functional
In short: (§2)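 SI = CC50 (CCK-8, HepG2.2.15, 8 days) divided by IC50 for inhibition of HBeAg or HBsAg secretion measured by ELISA in HepG2.2.15 supernatants.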

[5] = Selectivity index, ratio of CC50 for human HepG2.2.15 cells to IC50 for Hepatitis B virus infected in human HepG2.2.15 cells assessed as inhibition of HBsAg secretion; assay type: functional; in short: as §2
[6] = Cytotoxicity against human HepG2.2.15 cells assessed as decrease in cell viability after 8 days by CCK-8 assay
Hepatitis B virus [7] = test: Antiviral activity against Hepatitis B virus infected in human HepG2.2.15 cells assessed as inhibition of viral DNA replication after 8 days by real-time fluorescent PCR method; assay type: functional, cell-based; details: HepG2.2.15, 192 h
In short: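 HepG2.2.15 cells exposed to compounds […] for 8 days; 100 µL culture supernatant added to extraction buffer, boiled 10 min, centrifuged 10 min, and aliquots assayed for extracellular HBV DNA by fluorescent-probe real-time quantitative PCR kit. Lamivudine positive control.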

Hepatitis B virus [8] = test: Antiviral activity against Hepatitis B virus; assay type: functional
[9] = Cytotoxicity against human HepAD38 cells; assay type: toxicity, cell-based
Hepatitis B virus [10] = test: Antiviral activity against Hepatitis B virus infected in human HepAD38 cells assessed as inhibition of viral DNA replication; assay type: functional, cell-based

In the case of CCOC(=O)c1cn(-c2ccc(F)cc2)nc1CC(C)C, the IC50 (Hepatitis B virus [1]) is reported as greater than 100 µM, the IC50 (Hepatitis B virus [2]) is reported as greater than 100 µM and the CC50 at 192 h [3] is reported as greater than 100 µM.
In the case of CCOC(=O)c1cn(-c2cccc(C(=O)O)c2)nc1CC(C)C, the IC50 (Hepatitis B virus [1]) is reported as 41.9 µM, the IC50 (Hepatitis B virus [2]) is reported as 47.9 µM and the “Ratio CC50/IC50” value [4] is reported as 0.15. The CC50 at 192 h [3] was 7.1 µM and the “Ratio CC50/IC50” value [5] was 0.17.
For CC(C)Cc1nn(-c2cccc(F)c2)cc1C(=O)Nc1ccc(F)cc1, the IC50 (Hepatitis B virus [1]) was 25.9 µM, the IC50 (Hepatitis B virus [2]) was 24.7 µM and the “Ratio CC50/IC50” value [4] was 1.47. For the same molecule, the CC50 at 192 h [3] was 36.2 µM and the “Ratio CC50/IC50” value [5] was 1.4.
CC(C)Cc1sc(-c2nccs2)nc1C(=O)NCc1ccc(F)cc1 gave an IC50 at 8 days [6] of 50.4 µM, an IC50 (Hepatitis B virus [1]) of 34.7 µM and an IC50 (Hepatitis B virus [2]) of 31.6 µM. The “Ratio CC50/IC50” value [4] was 1.63, the CC50 at 192 h [3] was 51.5 µM and the IC50 (Hepatitis B virus [7]) was 1.33 µM. For the same molecule, the “Ratio CC50/IC50” value [5] was 1.48.
Molecule CCOC(=O)c1cn(-c2cccc([N+](=O)[O-])c2)nc1CC(C)C has an IC50 (Hepatitis B virus [1]) of 63.3 µM, an IC50 (Hepatitis B virus [2]) of 59.4 µM and a CC50 at 192 h [3] of 59.3 µM. For the same molecule, the “Ratio CC50/IC50” value [5] was 0.94.
In the case of CCOC(=O)c1nc(-c2cncs2)sc1CC(C)C, the IC50 (Hepatitis B virus [7]) is reported as 1.1 µM.
Molecule CCOC(=O)c1cn(-c2nccs2)nc1CC(C)C has an IC50 (Hepatitis B virus [1]) greater than 100 µM, an IC50 (Hepatitis B virus [2]) greater than 100 µM and a CC50 at 192 h [3] greater than 100 µM.
In the case of CCOC(=O)c1cn(-c2ccc(OC)cc2)nc1CC(C)C, the IC50 (Hepatitis B virus [1]) is reported as 68.5 µM, the IC50 (Hepatitis B virus [2]) is reported as 71.6 µM and the “Ratio CC50/IC50” value [4] is reported as 1.08. The CC50 at 192 h [3] was 77.1 µM and the “Ratio CC50/IC50” value [5] was 1.12.
Molecule CC(C)Cc1nn(-c2nccs2)cc1C(=O)NCc1ccc(N)cc1 has an IC50 (Hepatitis B virus [1]) greater than 100 µM, an IC50 (Hepatitis B virus [2]) greater than 100 µM and a CC50 at 192 h [3] greater than 100 µM.
CCOC(=O)c1nc(-c2cccc(F)c2)sc1CC(C)C gave an IC50 (Hepatitis B virus [8]) of less than 0.05 µM.
For COc1ccc(CONC(=O)c2cn(-c3cccc(F)c3)nc2CC(C)C)cc1, the IC50 (Hepatitis B virus [1]) was 57.6 µM, the IC50 (Hepatitis B virus [2]) was 44.8 µM and the “Ratio CC50/IC50” value [4] was 1.52. The CC50 at 192 h [3] was 67.9 µM and the “Ratio CC50/IC50” value [5] was 1.18.
In the case of CC(C)Cc1nn(-c2cccc(F)c2)cc1C(=O)NCc1ccncc1, the IC50 (Hepatitis B virus [1]) is reported as greater than 100 µM, the IC50 (Hepatitis B virus [2]) is reported as 71.2 µM and the “Ratio CC50/IC50” value [4] is reported as greater than 1.41. For the same molecule, the CC50 at 192 h [3] was greater than 100 µM.
Molecule CCOC(=O)c1cn(-c2ccc([N+](=O)[O-])cc2)nc1CC(C)C has an IC50 (Hepatitis B virus [1]) greater than 100 µM, an IC50 (Hepatitis B virus [2]) greater than 100 µM and a CC50 at 192 h [3] greater than 100 µM.
In the case of COc1ccccc1/C(Br)=C(/NC(=O)c1ccc([N+](=O)[O-])cc1)C(=O)N1CCCCC1, the IC50 [9] is reported as greater than 51 µM and the IC50 (Hepatitis B virus [10]) is reported as 0.13 µM.
Work on CCOC(=O)c1cn(-c2ccc(C(=O)O)cc2)nc1CC(C)C yielded an IC50 (Hepatitis B virus [1]) greater than 100 µM, an IC50 (Hepatitis B virus [2]) greater than 100 µM and a CC50 at 192 h [3] greater than 100 µM.
Work on Nc1ccn([C@@H]2CS[C@H](CO)O2)c(=O)n1 [LAMIVUDINE] yielded an IC50 (Hepatitis B virus [1]) greater than 100 µM, an IC50 (Hepatitis B virus [2]) greater than 100 µM and a CC50 at 192 h [3] greater than 100 µM.
In the case of COC(=O)c1nc(-c2cnc([C@@H](NC(=O)c3cccs3)C(C)C)s2)oc1C, the IC50 (Hepatitis B virus [7]) is reported as 76.4 µM.
With COc1ccc(CNC(=O)c2cn(-c3nccs3)nc2CC(C)C)cc1 the IC50 (Hepatitis B virus [1]) was greater than 100 µM, the IC50 (Hepatitis B virus [2]) was 95.7 µM and the “Ratio CC50/IC50” value [4] was greater than 1.05. It also gave a CC50 at 192 h [3] greater than 100 µM.
With CC(C)Cc1nn(-c2nccs2)cc1C(=O)NCc1ccc(O)cc1 the IC50 (Hepatitis B virus [1]) was greater than 100 µM, the IC50 (Hepatitis B virus [2]) was 86.2 µM and the “Ratio CC50/IC50” value [4] was greater than 1.16. The CC50 at 192 h [3] was greater than 100 µM.
For CCOC(=O)c1cn(-c2ccccc2F)nc1CC(C)C, the IC50 (Hepatitis B virus [1]) was 94.8 µM, the IC50 (Hepatitis B virus [2]) was 82.3 µM and the “Ratio CC50/IC50” value [4] was greater than 1.21. The CC50 at 192 h [3] was greater than 100 µM and the “Ratio CC50/IC50” value [5] was greater than 1.05.
For CC(C)Cc1nn(-c2cccc(F)c2)cc1C(=O)NCc1ccccc1, the IC50 (Hepatitis B virus [1]) was 38.6 µM, the IC50 (Hepatitis B virus [2]) was 38.5 µM and the “Ratio CC50/IC50” value [4] was 2.23. For the same molecule, the CC50 at 192 h [3] was 85.9 µM and the “Ratio CC50/IC50” value [5] was 2.23.
For CCOC(=O)c1cn(-c2ccccc2[N+](=O)[O-])nc1CC(C)C, the IC50 (Hepatitis B virus [1]) was 49.3 µM, the IC50 (Hepatitis B virus [2]) was less than 6.25 µM and the “Ratio CC50/IC50” value [4] was greater than 0.78. The CC50 at 192 h [3] was 4.85 µM and the “Ratio CC50/IC50” value [5] was 0.1.
For CCOC(=O)c1cn(-c2cccc(OC)c2)nc1CC(C)C, the IC50 (Hepatitis B virus [1]) was 63.3 µM, the IC50 (Hepatitis B virus [2]) was 70.6 µM and the “Ratio CC50/IC50” value [4] was 1. For the same molecule, the CC50 at 192 h [3] was 70.5 µM and the “Ratio CC50/IC50” value [5] was 1.11.
For CC(C)Cc1nn(-c2nccs2)cc1C(=O)NCc1cccc(F)c1, the IC50 (Hepatitis B virus [1]) was 58.8 µM, the IC50 (Hepatitis B virus [2]) was 17.2 µM and the “Ratio CC50/IC50” value [4] was greater than 5.8. The CC50 at 192 h [3] was greater than 100 µM and the “Ratio CC50/IC50” value [5] was greater than 1.7.
For CC(C)Cc1nn(-c2nccs2)cc1C(=O)NCc1ccc(C(F)(F)F)cc1, the IC50 (Hepatitis B virus [1]) was greater than 100 µM, the IC50 (Hepatitis B virus [2]) was greater than 100 µM and the CC50 at 192 h [3] was greater than 100 µM.
In the case of CC(C)Cc1nn(-c2nccs2)cc1C(=O)NCc1ccccc1F, the IC50 (Hepatitis B virus [1]) is reported as 50.1 µM, the IC50 (Hepatitis B virus [2]) is reported as 26 µM and the “Ratio CC50/IC50” value [4] is reported as greater than 3.85. For the same molecule, the CC50 at 192 h [3] was greater than 100 µM and the “Ratio CC50/IC50” value [5] was greater than 2.
With CC(C)Cc1nn(-c2cccc(F)c2)cc1C(=O)NCC1CCN(C(=O)OC(C)(C)C)CC1 the IC50 (Hepatitis B virus [1]) was greater than 100 µM, the IC50 (Hepatitis B virus [2]) was greater than 100 µM and the CC50 at 192 h [3] was greater than 100 µM.
In the case of CC(C)Cc1nn(-c2cccc(F)c2)cc1C(=O)NNc1ccc(F)cc1, the IC50 (Hepatitis B virus [1]) is reported as 51.9 µM, the IC50 (Hepatitis B virus [2]) is reported as 34 µM and the “Ratio CC50/IC50” value [4] is reported as 1.34. It also gave a CC50 at 192 h [3] of 45.4 µM.
For CC(C)Cc1nn(-c2nccs2)cc1C(=O)Nc1ccc(F)cc1, the IC50 (Hepatitis B virus [1]) was 24.3 µM, the IC50 (Hepatitis B virus [2]) was 2.22 µM and the “Ratio CC50/IC50” value [4] was 37.69. The CC50 at 192 h [3] was 83.7 µM and the “Ratio CC50/IC50” value [5] was 3.44.
In the case of CC(C)Cc1nn(-c2nccs2)cc1C(=O)NCc1ccc(F)cc1F, the IC50 (Hepatitis B virus [1]) is reported as 41.8 µM, the IC50 (Hepatitis B virus [2]) is reported as 8.84 µM and the “Ratio CC50/IC50” value [4] is reported as 9.46. For the same molecule, the CC50 at 192 h [3] was 83.6 µM and the “Ratio CC50/IC50” value [5] was 2.
In the case of CC(C)Cc1nn(-c2nccs2)cc1C(=O)NCc1ccc(F)cc1, the IC50 (Hepatitis B virus [1]) is reported as 44.5 µM, the IC50 (Hepatitis B virus [2]) is reported as 31.4 µM and the “Ratio CC50/IC50” value [4] is reported as greater than 3.18. For the same molecule, the CC50 at 192 h [3] was greater than 100 µM and the “Ratio CC50/IC50” value [5] was greater than 2.25.
Work on CC(C)Cc1nn(-c2cccc(F)c2)cc1C(=O)NCc1ccc(F)cc1 yielded an IC50 (Hepatitis B virus [1]) greater than 100 µM, an IC50 (Hepatitis B virus [2]) greater than 100 µM and a CC50 at 192 h [3] greater than 100 µM.
